For 30 molecules, IC95 and IC50 results are on record in ChEMBL document CHEMBL1127636, “The development of cyclic sulfolanes as novel and high-affinity P2 ligands for HIV-1 protease inhibitors” (J Med Chem, 1994).

The term IC50 denotes the midpoint of a concentration-inhibition curve.

In test [1] the test system is Human immunodeficiency virus 1. In words: Inhibition of HIV-1 in MT-4 human T-lymphoid cells infected with IIIb isolate. It counts as functional. The note with it: Human immunodeficiency virus 1, T-lymphoid; read-out: CIC95. In a few lines: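 Unless otherwise indicated, each value is from a single determination (n = 1).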
Test [2] deals with Human immunodeficiency virus type 1 protease (Human immunodeficiency virus 1, UniProt Q72874). In words: Inhibitory activity against HIV-1 protease.

Regarding `CCCC[C@H]1[C@@H](OC(=O)N[C@@H](Cc2ccccc2)[C@H](O)CN2C[C@H]3CCCC[C@H]3C[C@H]2C(=O)NC(C)(C)C)CCS1(=O)=O`, in test [1], the IC95 came to 0.4 µM. In test [2], the IC50 worked out at 0.0149 µM.
With `CC(C)(C)NC(=O)[C@@H]1C[C@@H]2CCCC[C@@H]2CN1C[C@@H](O)[C@H](Cc1ccccc1)NC(=O)O[C@H]1CCS(=O)(=O)[C@H]1C1CCCC1`, in test [1], the IC95 worked out at 0.4 µM. This molecule registered a half-inhibitory concentration (IC50) in test [2] of 0.0062 µM.
As for `CC(C)(C)NC(=O)[C@@H]1C[C@@H]2CCC[C@@H]2CN1C[C@@H](O)[C@H](Cc1ccccc1)NC(=O)O[C@H]1CCS(=O)(=O)C1`, in test [1], the IC95 was over 0.2 µM. This molecule showed an IC50 in test [2] of 0.0113 µM.
For `CC(C)[C@@H]1[C@H](OC(=O)N[C@@H](Cc2ccccc2)[C@H](O)CN2C[C@H]3CCCC[C@H]3C[C@H]2C(=O)NC(C)(C)C)CCS1(=O)=O`, the IC95 in test [1] came to 0.05 µM. Besides, half-maximal inhibition in test [2] (IC50) required 0.0035 µM.
For `C[C@@H]1C[C@H](OC(=O)N[C@@H](Cc2ccccc2)[C@H](O)CN2C[C@H]3CCCC[C@H]3C[C@H]2C(=O)NC(C)(C)C)CS1(=O)=O` the same measures were over 0.4 µM and 0.082 µM.
`CC(C)(C)NC(=O)[C@@H]1C[C@@H]2CCCC[C@@H]2CN1C[C@@H](O)[C@H](Cc1ccccc1)NC(=O)O[C@@H]1CCSC1` showed an IC50 in test [2] of 0.22 µM.
Turning to `CC(C)[C@H]1[C@@H](OC(=O)N[C@@H](Cc2ccccc2)[C@H](O)CN2C[C@H]3CCCC[C@H]3C[C@H]2C(=O)NC(C)(C)C)CCS1(=O)=O`, the IC95 in test [1] worked out at 0.2 µM.
Consider `C[C@@H]1OCC[C@@H]1OC(=O)N[C@@H](Cc1ccccc1)[C@H](O)CN1C[C@H]2CCCC[C@H]2C[C@H]1C(=O)NC(C)(C)C`, for which the IC95 in test [1] amounted to 0.4 µM.
On the same count and under the same terms, the figure for `C[C@@H]1[C@H](OC(=O)N[C@@H](Cc2ccccc2)[C@H](O)CN2C[C@H]3CCCC[C@H]3C[C@H]2C(=O)NC(C)(C)C)CCS1(=O)=O` is 0.2 µM.
Consider `CC(C)[C@@H]1[C@H](OC(=O)N[C@@H](Cc2ccccc2)[C@H](O)CN2C[C@H]3CCC[C@H]3C[C@H]2C(=O)NC(C)(C)C)CCS1(=O)=O`, for which the IC95 in test [1] turned out to be 0.1 µM. This molecule showed a 50% inhibitory concentration (IC50) in test [2] of 0.003 µM.
`CC(C)(C)NC(=O)[C@@H]1C[C@@H]2CCCC[C@@H]2CN1C[C@@H](O)[C@H](Cc1ccccc1)NC(=O)O[C@H]1CCOC1`: the IC95 in test [1] came out at 0.8 µM.
Take `C[C@H]1CS(=O)(=O)C[C@H]1OC(=O)N[C@@H](Cc1ccccc1)[C@H](O)CN1C[C@H]2CCCC[C@H]2C[C@H]1C(=O)NC(C)(C)C`: the IC95 in test [1] was 0.8 µM. Besides, inhibition in test [2] was half-maximal at 0.07 µM (IC50).
Consider `CC[C@H]1[C@@H](OC(=O)N[C@@H](Cc2ccccc2)[C@H](O)CN2C[C@H]3CCCC[C@H]3C[C@H]2C(=O)NC(C)(C)C)CCS1(=O)=O`, for which the IC95 in test [1] turned out to be 0.4 µM.
Molecule `CC(C)(C)NC(=O)[C@@H]1C[C@@H]2CCCC[C@@H]2CN1C[C@@H](O)[C@H](Cc1ccccc1)NC(=O)O[C@H]1CCSC1` came in with an IC50 in test [2] of 0.132 µM.
Take `CCC[C@@H]1[C@H](OC(=O)N[C@@H](Cc2ccccc2)[C@H](O)CN2C[C@H]3CCCC[C@H]3C[C@H]2C(=O)NC(C)(C)C)CCS1(=O)=O`: the IC95 in test [1] was 0.8 µM. In test [2], the IC50 amounted to 0.0201 µM.
On to `C[C@H]1C[C@@H](OC(=O)N[C@@H](Cc2ccccc2)[C@H](O)CN2C[C@H]3CCCC[C@H]3C[C@H]2C(=O)NC(C)(C)C)CS1(=O)=O`, for which, in test [2], the IC50 was 1.6 µM.
On to `C[C@H]1[C@@H](OC(=O)N[C@@H](Cc2ccccc2)[C@H](O)CN2C[C@H]3CCC[C@H]3C[C@H]2C(=O)NC(C)(C)C)CCS1(=O)=O`, for which, in test [1], the IC95 came out at 0.1 µM. In test [2], this molecule registered an IC50 of 0.0126 µM.
As to `CC(C)(C)NC(=O)[C@@H]1C[C@@H]2CCCC[C@@H]2CN1C[C@@H](O)[C@H](Cc1ccccc1)NC(=O)O[C@@H]1CCCS(=O)(=O)C1`, in test [2], the half-maximal inhibitory concentration (IC50) is 2.07 µM.
`CCC[C@H]1[C@@H](OC(=O)N[C@@H](Cc2ccccc2)[C@H](O)CN2C[C@H]3CCCC[C@H]3C[C@H]2C(=O)NC(C)(C)C)CCS1(=O)=O`: the IC95 in test [1] came to 0.4 µM. The molecule further yielded a concentration for half-maximal inhibition (IC50) in test [2] of 0.0062 µM.
For the molecule `C[C@H]1OCC[C@H]1OC(=O)N[C@@H](Cc1ccccc1)[C@H](O)CN1C[C@H]2CCCC[C@H]2C[C@H]1C(=O)NC(C)(C)C`, in test [1], the IC95 came to 1.6 µM.
`CC(C)(C)NC(=O)[C@@H]1C[C@@H]2CCCC[C@@H]2CN1C[C@@H](O)[C@H](Cc1ccccc1)NC(=O)O[C@H]1CCCS(=O)(=O)C1`: the midpoint of inhibition in test [2], the IC50, lay at 1.75 µM.
With `C[C@@H]1CS(=O)(=O)C[C@@H]1OC(=O)N[C@@H](Cc1ccccc1)[C@H](O)CN1C[C@H]2CCCC[C@H]2C[C@H]1C(=O)NC(C)(C)C`, in test [1], the IC95 is 0.8 µM. The IC50 in test [2] came out at 0.216 µM.
Molecule `CC(C)(C)NC(=O)[C@@H]1C[C@@H]2CCCC[C@@H]2CN1C[C@@H](O)[C@H](Cc1ccccc1)NC(=O)OC1CS(=O)(=O)C1` yielded a half-maximal inhibitory concentration (IC50) in test [2] of 0.104 µM.
Take `CC(C)(C)NC(=O)[C@@H]1C[C@@H]2CCC[C@@H]2CN1C[C@@H](O)[C@H](Cc1ccccc1)NC(=O)O[C@H]1CCOC1`: the IC95 in test [1] is 0.4 µM. Half-maximal inhibition in test [2] (IC50) was put at 0.061 µM.
`CC(C)(C)NC(=O)[C@@H]1C[C@@H]2CCCC[C@@H]2CN1C[C@@H](O)[C@H](Cc1ccccc1)NC(=O)O[C@@H]1CCS(=O)(=O)C1`: in test [1], the IC95 was over 0.8 µM.
`CCCC[C@@H]1[C@H](OC(=O)N[C@@H](Cc2ccccc2)[C@H](O)CN2C[C@H]3CCCC[C@H]3C[C@H]2C(=O)NC(C)(C)C)CCS1(=O)=O`: in test [1], the IC95 was 0.8 µM. Also, the concentration for half-maximal inhibition (IC50) in test [2] was found to be 0.0458 µM.
With `CC(C)(C)NC(=O)[C@@H]1C[C@@H]2CCCC[C@@H]2CN1C[C@@H](O)[C@H](Cc1ccccc1)NC(=O)O[C@H]1CCS(=O)(=O)C1`, in test [1], the IC95 amounted to 0.364 µM. The molecule also came in with an IC50 in test [2] of 0.076 µM.
As for `CC(C)(C)NC(=O)[C@@H]1C[C@@H]2CCCC[C@@H]2CN1C[C@@H](O)[C@H](Cc1ccccc1)NC(=O)O[C@@H]1CCS(=O)(=O)[C@@H]1C1CCCC1`, the IC95 in test [1] was found to be 1.5 µM. In test [2], this molecule returned an IC50 of 0.0226 µM.
For the molecule `CC[C@@H]1[C@H](OC(=O)N[C@@H](Cc2ccccc2)[C@H](O)CN2C[C@H]3CCCC[C@H]3C[C@H]2C(=O)NC(C)(C)C)CCS1(=O)=O`, in test [1], the IC95 was found to be 0.8 µM.
As for `C[C@H]1[C@@H](OC(=O)N[C@@H](Cc2ccccc2)[C@H](O)CN2C[C@H]3CCCC[C@H]3C[C@H]2C(=O)NC(C)(C)C)CCS1(=O)=O`, in test [1], the IC95 is 0.2 µM.
